Measured values gathered from unrelated publications.
Compare with care: the assays were run in different laboratories.
USP51: Ubiquitin carboxyl-terminal hydrolase 51 (USP51, Homo sapiens, UniProt Q70EK9)
GHSR: Growth hormone secretagogue receptor type 1 (GHSR, Homo sapiens, UniProt Q92847)
CASP3: Caspase-3 (CASP3, Homo sapiens, UniProt P42574)

Cn1cc(-c2cccc(N3CCc4c(sc5c4CC(C)(C)C5)C3=O)c2CO)cc(Nc2ccncn2)c1=O
inhibition (Calcium/calmodulin-dependent protein kinase type IV (CAMK4, Homo sapiens, UniProt Q16566); enzyme activity; inhibitor; 1 µM): -5%

CC(C)[C@]12O[C@H]1[C@@H]1O[C@]13[C@]1(O[C@H]1C[C@H]1C4=C(CC[C@@]13C)C(=O)OC4)[C@@H]2O
inhibition (USP51; enzyme activity; inhibitor; 5 µM): 0%

O=C(Nc1cccnn1)N1CCN([C@@H]2CCOc3cc(C(F)(F)F)ccc32)CC1
inhibition (Angiotensin-converting enzyme (ACE, Homo sapiens, UniProt P12821); enzyme activity; inhibitor; 20 µM): -7%

C[C@H](C(=O)N[C@H]1COc2ccccc2[C@@H]1S(C)(=O)=O)c1ccc(F)cc1
inhibition (GHSR; cell-free assay; 10 µM): -1%

C#Cc1n[nH]c2c(-c3cn([C@@H](C)c4ccccn4)c(=O)[nH]c3=O)cc(F)cc12
inhibition (AP2-associated protein kinase 1 (AAK1, Homo sapiens, UniProt Q2M2I8); enzyme activity; inhibitor; 0.1 µM): 4.6%

c1ccc(C(NCCNC(c2ccccc2)c2ccccc2)c2ccccc2)cc1
inhibition (GHSR; cell-free assay; 10 µM): 86%

COC(=O)C[C@](O)(CCC(C)(C)O)C(=O)O[C@@H]1C(OC)=C[C@]23CCCN2CCc2cc4c(cc2[C@H]13)OCO4
inhibition (USP51; enzyme activity; inhibitor; 5 µM): 0%

Cc1ncc(C)n2nc(/C=C/c3nc(N4CCCC4)cc(N4CCOCC4)n3)nc12
inhibition (Prostaglandin F2-alpha receptor (PTGFR, Homo sapiens, UniProt P43088); ligand displacement; 10 µM): -9%

C#Cc1n[nH]c2c(-c3cn([C@@H](C)c4ccccc4)c(=O)[nH]c3=O)cc(F)cc12
inhibition (DNA-dependent protein kinase catalytic subunit (PRKDC, Homo sapiens, UniProt P78527); enzyme activity; inhibitor; 0.1 µM): -1.6%

CN(C)C(=O)COC(=O)Cc1ccc(OC(=O)c2ccc(NC(=N)N)cc2)cc1
inhibition (CASP3; enzyme activity; inhibitor; 10 µM): 0%

C[C@@H]1CC[C@H]2[C@@H](C)C(=O)O[C@@H]3O[C@@]4(C)CC[C@@H]1[C@]32OO4
inhibition (USP51; enzyme activity; inhibitor; 5 µM): 17%

CC(=O)N[C@@H](CC(=O)O)C(=O)N[C@@H](CC(N)=O)C(=O)N[C@@H](CC(C)C)C(=O)N[C@H](C=O)CC(=O)O
inhibition (CASP3; enzyme activity; inhibitor; 10 nM): 25%

O=c1cccc2n1C[C@@H]1CNC[C@H]2C1
inhibition (USP51; enzyme activity; inhibitor; 5 µM): 0%

O=C(O[C@@H]1Cc2c(O)cc(O)cc2O[C@@H]1c1cc(O)c(O)c(O)c1-c1c([C@H]2Oc3cc(O)cc(O)c3C[C@H]2OC(=O)c2cc(O)c(O)c(O)c2)cc(O)c(O)c1O)c1cc(O)c(O)c(O)c1
inhibition (Tyrosine-protein phosphatase non-receptor type 22 (PTPN22, Homo sapiens, UniProt Q9Y2R2); enzyme activity; inhibitor; fluorescence; 10 µM): 25%

CCOC(=O)c1ccc(OC(=O)CCCCCNC(=N)N)cc1
inhibition (CASP3; enzyme activity; inhibitor; 10 µM): 2%

CC[C@H]1[C@@H]2C[C@H]3[C@@H]4N(C)c5ccccc5[C@]45C[C@@H]([C@H]2[C@H]5O)N3[C@@H]1O
inhibition (USP51; enzyme activity; inhibitor; 5 µM): 26%
